The test system of data set [1] is Staphylococcus aureus. Nature of the data set: Antibacterial activity against erythromycin-susceptible Staphylococcus aureus ATCC 25923 incubated for 24 hrs by broth dilution method. The class given is functional. The note with it: ATCC 25923, 24 h. In a few lines: (§1)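 CLSI broth microdilution in cation-adjusted Mueller-Hinton broth. Twofold dilutions spanned 0.25–128 or 0.5–256 µg/mL, with CAM and AZM as controls. Log-phase bacteria were added and incubated 24 h at 37 °C. MIC was read by turbidity as the concentration of the last clear well.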
For orientation: Dilution methods test growth across graded concentrations, often in twofold steps.

For data set [2], the system named is Streptococcus pyogenes. Nature of the data set: Antibacterial activity against erythromycin-susceptible Streptococcus pyogenes 1 clinical isolate incubated for 24 hrs by broth dilution method. The format is functional. In a few lines:
as §1

Data set [3] concerns Escherichia coli. Nature of the data set: Antibacterial activity against penicillin-susceptible Escherichia coli ATCC 25922 incubated for 24 hrs by broth dilution method. The format is functional. To be noted: ATCC 25922, 24 h. An outline of the steps:
as §1

Data set [4] relates to Pseudomonas aeruginosa. Nature of the data set: Antibacterial activity against penicillin-susceptible Pseudomonas aeruginosa ATCC 27853 incubated for 24 hrs by broth dilution method. The format is functional. To be noted: ATCC 27853, 24 h. An outline of the steps: as §1
Data set [5] concerns Bacillus subtilis. Nature of the data set: Antibacterial activity against penicillin-susceptible Bacillus subtilis ATCC 9372 incubated for 24 hrs by broth dilution method. The format is functional. The note with it: ATCC 9372, 24 h. An outline of the steps:
as §1

Data set [6] has as its system Staphylococcus aureus. Nature of the data set: Antibacterial activity against penicillin-resistant Staphylococcus aureus ATCC 31007 incubated for 24 hrs by broth dilution method. The class given is functional. To be noted: ATCC 31007, 24 h.
In data set [7] the test system is Staphylococcus aureus. Nature of the data set: Antibacterial activity against methicillin-resistant Staphylococcus aureus ATCC 43300 incubated for 24 hrs by broth dilution method. The class given is functional. The note with it: ATCC 43300, 24 h.
The test system of data set [8] is Streptococcus pneumoniae. Nature of the data set: Antibacterial activity against erythromycin-resistant Streptococcus pneumoniae B1 expressing the ermB incubated for 24 hrs by broth dilution method. The class given is functional.
For data set [9], the system named is Streptococcus pneumoniae. Nature of the data set: Antibacterial activity against erythromycin-resistant Streptococcus pneumoniae AB11 expressing the ermB and mefA incubated for 24 hrs by broth dilution method. The class given is functional.
Data set [10] concerns Streptococcus pyogenes. Nature of the data set: Antibacterial activity against erythromycin-resistant Streptococcus pyogenes 2 clinical isolate incubated for 24 hrs by broth dilution method. The class given is functional.
Data set [11] concerns MCF7. Nature of the data set: Cytotoxicity against human MCF7 cells assessed as viable cells up to 32 ug/ml incubated for 24 hrs by MTT assay. The class given is cell-based. The note with it: mcf7, 24 h. In a few lines:
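MCF-7 cells were seeded at 10^4 cells/well and allowed to settle overnight. Compound was added for 24 h, with CAM as control and DMSO as vehicle control. MTT (5 mg/mL stock) was then added for 4 h at 37 °C, formazan dissolved in DMSO for 10 min, and absorbance read at 570 nm. Read-out was percent viable cells.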
A general note: Formazan colour is commonly taken as a measure of viable cells.

The subject of data set [12] is Staphylococcus aureus. Nature of the data set: Bactericidal activity against erythromycin-susceptible Staphylococcus aureus ATCC 25923 incubated for 24 hrs followed by re-plating on tryptic soy agar plates for 24 hrs by broth microdilution assay. The class given is functional. To be noted: ATCC 25923, 24 h. In a few lines:
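Built on the broth microdilution MIC set-up (CAMH, 24 h, 37 °C). After 24 h, contents of clear wells were plated on tryptic soy agar and incubated 24 h at 37 °C. MBC was taken as the lowest concentration giving no colonies.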

The test system of data set [13] is Staphylococcus aureus. Nature of the data set: Ratio of MBC to MIC for erythromycin-susceptible Staphylococcus aureus ATCC 25923. The class given is functional.

SMILES strings stand for the structures. In brackets after ≈: the same amount, converted by molar mass.

As to `CO[C@]1(C)C[C@@H](C)[C@H](O)[C@H](C)CN(C)C[C@H](COCc2cn(-c3ccccn3)nn2)OC(=O)[C@H](C)[C@@H](O[C@H]2C[C@@](C)(OC)[C@@H](O)[C@H](C)O2)[C@H](C)[C@H]1O[C@@H]1O[C@H](C)C[C@H](N(C)C)[C@H]1O`, the MIC (in general, the lowest concentration that inhibits growth of the organism) is ≤ 0.25 µg/mL in [1]; 0.5 µg/mL (≈ 0.56 µM) in data set [2]; 64 µg/mL (≈ 71.7 µM) in [3]; 16 µg/mL (≈ 17.9 µM) in [4]; ≤ 0.25 µg/mL in [5]; > 256 µg/mL in [6]. Besides, the minimum inhibitory concentration (MIC) in data set [7] is > 256 µg/mL; in data set [8], > 256 µg/mL; in data set [9], 128 µg/mL (≈ 143 µM); in [10], 128 µg/mL (≈ 143 µM). Moreover, the Activity entry in [11] was “Non-Toxic”. Further, the minimum bactericidal concentration (MBC) (in general, the lowest tested concentration that kills the bacteria rather than only halting them) in [12] was > 128 µg/mL. Moreover, the Ratio in [13] is on record as >512.

The values are drawn from ChEMBL document CHEMBL4334458, “Design, synthesis and antibacterial evaluation of novel 15-membered 11a-azahomoclarithromycin derivatives with the 1, 2, 3-triazole side chain” (Eur J Med Chem, 2019).
